Most compounds without a hit are left out; they make up all but 4.3% or so of the library.
FLuc stim CS: affects firefly luciferase, flagging false hits in luciferase stimulation screens; P08659; ATPlite luciferase biochemical, luminescence, 10 min; 0 = ATP-free wells, 1 = DMSO control; activation factor at 10 µM; 200,000 tested, under 10 active;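 active = luciferase activation factor, scaled between plate controls, of at least 2 with compound at 10 µM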
Target sequence (P08659 whole entry, looked up): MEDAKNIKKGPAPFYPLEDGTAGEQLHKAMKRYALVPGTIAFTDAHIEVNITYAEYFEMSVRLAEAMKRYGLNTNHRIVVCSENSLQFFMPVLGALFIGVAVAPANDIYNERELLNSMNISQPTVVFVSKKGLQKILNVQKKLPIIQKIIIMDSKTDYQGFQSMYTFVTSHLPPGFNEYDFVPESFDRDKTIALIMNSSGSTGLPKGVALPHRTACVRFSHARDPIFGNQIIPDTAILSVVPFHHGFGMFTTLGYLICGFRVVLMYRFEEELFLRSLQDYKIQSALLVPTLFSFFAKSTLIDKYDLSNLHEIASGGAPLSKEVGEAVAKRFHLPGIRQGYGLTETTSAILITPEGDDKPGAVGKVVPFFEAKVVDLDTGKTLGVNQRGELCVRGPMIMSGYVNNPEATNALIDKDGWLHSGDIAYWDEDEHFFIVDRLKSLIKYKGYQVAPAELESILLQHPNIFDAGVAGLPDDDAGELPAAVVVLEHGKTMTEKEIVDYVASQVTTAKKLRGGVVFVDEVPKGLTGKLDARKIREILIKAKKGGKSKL
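test system = cell-free luciferase reagent | medium = PBS as buffer for the ATP substrate | dosing = test compounds dosed from 2 mM stocks in 100% DMSO | incubation = 10 min at ambient temperature | detection = luminescence measurement of luciferase light output | benchmarks = low control with PBS replacing ATP, high control enzyme plus ATP without compound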
APP 5'UTR act: APP 5'UTR luciferase reporter activation. AID 1276. activation, % at 2 µM. SH-SY5Y APP 5'UTR luciferase reporter, luminescence; zero percent = DMSO vehicle wells. actives 1% (n = 190,000);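 active = activation above a set limit, based on mean plus 3 SD of controls, cut at about 140% in these data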
STAT1 activator: increases IFN-gamma driven STAT1 reporter signal; activation (% of control), % at 5.5 µM; actives 2.6% (n = 200,000); NIH 3T3 STAT1-luciferase reporter, luminescence; 100% = IFN-gamma alone, no compound; AID 932;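 active = activation above the screen-wide mean activation plus 3 SD, cut at about 130% in these data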;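 note: raw ratio to IFN-gamma control signal so 100% means no change and 0% no light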
NF-kB expr up: NF-kB expression increase, human neuronal cells; NF-kB reporter expression; stronger effect = higher value; fold change at 12.5 µM; actives 1.6% (n = 190,000); in the data active = fold change above about 3.3
FLuc inhib CS: Photinus pyralis luciferase inhibition counter-screen. AID 1006. inhibition, % at 10 µM. P08659. ATPLite firefly luciferase biochemical luminescence, 10 min. actives 1.5% (n = 200,000);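 active = inhibition above about 50% when tested at 10 µM, limit read from the data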
* hit, by the source's call.

Results for CCOC(=O)Cc1ccc2sc(-c3ccccc3)nc2c1 ?
FLuc stim CS: 0.3; APP 5'UTR act: 178*; STAT1 activator: 139*; NF-kB expr up: 9.4*; FLuc inhib CS: 74*

How did CCOC(=O)Nc1nc(C)c(C(=O)c2ccc(Cl)cc2)s1 do in these assays?
FLuc stim CS: 1; APP 5'UTR act: -3; STAT1 activator: 97; NF-kB expr up: 0.91; FLuc inhib CS: -4

Results for Cn1[nH]c(CSc2ccc(Cl)cc2)cc1=O ?
FLuc stim CS: 1; APP 5'UTR act: -11; STAT1 activator: 107; NF-kB expr up: 0.84; FLuc inhib CS: 2

What do the screens show for `Cc1ccc2nc(-c3ccncc3)c(NC3CCCCC3)n2c1`?
FLuc stim CS: 1; APP 5'UTR act: 10; STAT1 activator: 88; NF-kB expr up: 1.2; FLuc inhib CS: -1

What do the screens show for `Cc1ncc([N+](=O)[O-])n1CC(=O)N/N=C/c1ccc(F)cc1`?
FLuc stim CS: 1; APP 5'UTR act: 2; STAT1 activator: 99; NF-kB expr up: 1.1; FLuc inhib CS: -2

Results for O=C(O)CCCCCN1C(=O)C(O)=C(C(=O)/C=C/c2ccccc2)C1c1ccccc1[N+](=O)[O-] (stereo not drawn) ?
FLuc stim CS: 1; APP 5'UTR act: 12; STAT1 activator: 90; NF-kB expr up: 0.97; FLuc inhib CS: 4

What do the screens show for `O=C1NC2(CCCC2)Oc2ccccc21`?
FLuc stim CS: 1; APP 5'UTR act: 23; STAT1 activator: 95; NF-kB expr up: 3.5*; FLuc inhib CS: -1

How did CCN(CC(=O)NC1CCS(=O)(=O)C1)S(=O)(=O)c1ccc(C)cc1C (stereo not drawn) do in these assays?
FLuc stim CS: 1.1; APP 5'UTR act: 8; STAT1 activator: 91; NF-kB expr up: 1.1; FLuc inhib CS: -6

How did CC(=O)Nc1ccc(SCC(=O)c2cc(C)n(-c3ccccc3F)c2C)cc1 do in these assays?
FLuc stim CS: 0.7; APP 5'UTR act: 78; STAT1 activator: 145*; NF-kB expr up: 0.51; FLuc inhib CS: 34

How did N#CCSc1ccc(-c2nc3ccccc3[nH]2)cn1 do in these assays?
FLuc stim CS: 0.4; APP 5'UTR act: 41; STAT1 activator: 119; NF-kB expr up: 1.4; FLuc inhib CS: 58*

What do the screens show for `C/C(=N\NC(=O)c1c[nH]c2ccccc12)c1ccco1`?
FLuc stim CS: 0.6; APP 5'UTR act: 98; STAT1 activator: 128; NF-kB expr up: 2.6; FLuc inhib CS: 36

Results for Cc1ccc(SCCC(=O)OC(C(=O)NC(N)=O)C(C)C)cc1 (stereo not drawn) ?
FLuc stim CS: 1; APP 5'UTR act: 12; STAT1 activator: 91; FLuc inhib CS: 2

How did O=C(CCC(=O)N/N=C/c1ccccc1O)NCc1ccccc1 do in these assays?
FLuc stim CS: 1.1; APP 5'UTR act: -8; STAT1 activator: 92; NF-kB expr up: 0.79; FLuc inhib CS: -9

How did CSc1ccc(C2c3[nH]c4ccccc4c3CCN2C(=O)c2ccnn2C)cc1 (stereo not drawn) do in these assays?
FLuc stim CS: 1; APP 5'UTR act: 71; STAT1 activator: 137*; NF-kB expr up: 3; FLuc inhib CS: 2

Results for C(=N\NC1=Nc2cccc3cccc1c23)/c1cccnc1 ?
FLuc stim CS: 0.4; APP 5'UTR act: 74; STAT1 activator: 150*; NF-kB expr up: 1; FLuc inhib CS: 60*

How did O=C(/C=C/c1ccco1)NC(=S)Nc1ccccn1 do in these assays?
FLuc stim CS: 0.7; APP 5'UTR act: 89; STAT1 activator: 118; NF-kB expr up: 2.1; FLuc inhib CS: 29

How did CCCCCCCOc1ccc(OC(=O)c2ccncc2)cc1 do in these assays?
FLuc stim CS: 1; APP 5'UTR act: -3; STAT1 activator: 97; NF-kB expr up: 8.6*; FLuc inhib CS: -3

What do the screens show for `COc1ccc(C(=O)Nc2nc(-c3cccs3)cs2)cc1`?
FLuc stim CS: 0.9; APP 5'UTR act: 84; STAT1 activator: 137*; NF-kB expr up: 1.5; FLuc inhib CS: 8

Results for Cc1ccc(Nc2cc(-n3cccn3)ncn2)c(C)c1 ?
FLuc stim CS: 1; APP 5'UTR act: 128; STAT1 activator: 141*; NF-kB expr up: 3.5*; FLuc inhib CS: 1

What do the screens show for `c1ccc(CSc2nnc3ccc(-c4cccs4)nn23)nc1`?
FLuc stim CS: 1; APP 5'UTR act: 13; STAT1 activator: 119; NF-kB expr up: 1.7; FLuc inhib CS: 0

From PubChem BioAssay
